Results on 13 compounds are retold here after PubChem BioAssay.

Test [1] can be described thus: hit retest on RPL19A-GFP reporter strain – cell-based, S. cerevisiae, flow cytometry, cherry picks, mother/daughter gates, confirmation (AID 2270;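 active means GFP response below 50% of the DMSO control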). The settings on record: 3 h, at 10 µM, stronger effect = lower value, 100 = same GFP as DMSO wells. On the technique in general: Flow cytometry measures light scatter and fluorescence of single cells or particles in a stream.
Test [2] can be described thus: yeast TOR pathway reporter LAP4-GFP change – cell-based, cherry picks, flow cytometry, mother/daughter gates, confirmation (AID 2271;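 active means GFP response above 150% of the DMSO control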;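 further: ratio of sample to DMSO plate mean so 100% equals DMSO level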). To be noted: S. cerevisiae LAP4-GFP strain, 3 h, at 10 µM, stronger effect = higher value, 100 means same as DMSO control. Put shortly:
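System: GFP-fusion yeast strain | Input: Yeast cells seeded at OD600 of 0.2 | Technique: HT flow cytometry, GFP fluorescence channel | Read-out: % GFP response vs DMSO | Dosing: Single test-compound dose, 10 µM final | Controls: Positive rapamycin (400 ng/mL), negative DMSO | Times: 3 h treatment at 30 °C with rotation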

A short description of test [3]: TOR pathway reporter MEP2-GFP, retest of hits – S. cerevisiae, flow cytometry GFP, cherry picks, confirmation (AID 2272;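 active means GFP response above 150% of the DMSO control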;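 further: ratio of well signal to plate DMSO mean so 100% equals DMSO level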). The settings on record: S. cerevisiae MEP2-GFP strain, 3 h, at 10 µM, stronger effect = higher value.
A short description of test [4]: yeast AGP1-GFP fluorescence change, single-dose – cell-based, flow cytometry, S. cerevisiae, cherry picks, confirmation (AID 2273).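 Further: median GFP channel fluorescence over the whole cell population gate.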 To be noted: S. cerevisiae AGP1-GFP strain, 3 h, at 10 µM.
The nature of test [5]: TOR pathway CIT2 reporter hit retest – S. cerevisiae, GFP fusion, cherry picks, mother/daughter gates, confirmation (AID 2274). To be noted: S. cerevisiae CIT2-GFP strain, flow cytometry, 3 h, at 10 µM, stronger effect = higher value.
Where [6] appears, read: measured here: daughter cell gate.
The mark [7] stands for this setting: measured here: mother cell gate.
[8] abbreviates: measured here: daughter cell gate response.
The mark [9] stands for this setting: measured here: mother cell gate response.

Activity calls are given as the source filed them.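 How the source made its calls, unless noted: active means GFP response above 150% of the DMSO level; inconclusive means fewer than 70 events counted for a yeast strain; inactive means the rest.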

As for `Cc1cc(NCCN2CCOCC2)n2nc(C)c(-c3ccccc3)c2n1`, the GFP response vs DMSO in test [1] is 98.8% (inactive); in test [1] (setting [6]), 99.1%; in test [1] (setting [7]) it was 97.4%; in test [3], 102% (inactive). For the same compound, the GFP response relative to DMSO is 100% (inactive) in test [2], 95% in test [2] (setting [8]) and 99.5% in test [2] (setting [9]). Also, the GFP response, % of DMSO in test [4] was 95.2% (inactive); in test [5] it was 92.1% (inactive); in test [5] (setting [6]), 94.6%; in test [5] (setting [7]), 91%.
For `CCCc1[nH]nc2c1C(c1cccc(OC(=O)c3ccco3)c1)C(C#N)=C(N)O2` (stereo not drawn), the GFP response vs DMSO in test [1] was 98.5% (inactive); in test [1] (setting [6]), 96.7%; in test [1] (setting [7]), 96.7%; in test [3] it was 99.3% (inactive). Moreover, the figures for the GFP response relative to DMSO in test [2], in test [2] (setting [8]) and in test [2] (setting [9]) were 97.7% (inactive), 96% and 98.4%, respectively. Further, the GFP response, % of DMSO in test [4] is 106% (inactive); in test [5] it was 104% (inactive); in test [5] (setting [6]), 103%; in test [5] (setting [7]), 104%.
For `CN1CCc2c(sc3c2C(=O)NC(c2ccc4c(c2)OCO4)N3)C1` (stereo not drawn), the GFP response vs DMSO in test [1] was 98.4% (inactive); in test [1] (setting [6]) it was 99.8%; in test [1] (setting [7]), 98.5%; in test [3], 106% (inactive). The GFP response relative to DMSO in test [2] is 96.5% (inactive); in test [2] (setting [8]), 95%; in test [2] (setting [9]) it was 98.5%. For the same compound, the GFP response, % of DMSO in test [4] was 102% (inactive); in test [5], 102% (inactive); in test [5] (setting [6]) it was 102%; in test [5] (setting [7]), 99.1%.
Regarding `CCc1cc(=O)oc2c(CN3CCCC3)c(O)c(Cl)cc12`, the GFP response vs DMSO in test [1] was 97.6% (inactive); in test [1] (setting [6]), 101%; in test [1] (setting [7]), 95.8%; in test [3], 110% (inactive). Besides, the GFP response relative to DMSO was 104% (inactive) in test [2], 105% in test [2] (setting [8]) and 100% in test [2] (setting [9]). In addition, the GFP response, % of DMSO was 98.4% (inactive) in test [4], 107% (inactive) in test [5], 105% in test [5] (setting [6]) and 102% in test [5] (setting [7]).
For the compound `O=C(O)c1ccc(/C=N/NC(=O)c2ccc(Br)cc2)cc1`, the GFP response vs DMSO in test [1] is 102% (inactive); in test [1] (setting [6]), 100%; in test [1] (setting [7]) it was 102%; in test [3], 101% (inactive). Besides, the figures for the GFP response relative to DMSO in test [2], in test [2] (setting [8]) and in test [2] (setting [9]) were 98.2% (inactive), 95.9% and 98.4%, respectively. The GFP response, % of DMSO in test [4] is 99.8% (inactive); in test [5] it was 94.4% (inactive); in test [5] (setting [6]) it was 93.8%; in test [5] (setting [7]) it was 94.4%.
Turning to `Cc1c(N2C(=O)/C(=C\c3ccccc3O)SC2=S)c(=O)n(-c2ccccc2)n1C`, the GFP response vs DMSO was 101% (inactive) in test [1], 96% in test [1] (setting [6]), 98.3% in test [1] (setting [7]) and 102% (inactive) in test [3]. The GFP response relative to DMSO is 134% (inactive) in test [2], 130% in test [2] (setting [8]) and 137% in test [2] (setting [9]). Moreover, the GFP response, % of DMSO in test [4] was 93.2% (inactive); in test [5] it was 105% (inactive); in test [5] (setting [6]), 109%; in test [5] (setting [7]) it was 95.6%.
As for `O=C1c2cccc3cccc(c23)C(=O)N1c1cccnc1`, the GFP response vs DMSO in test [1] was 100% (inactive); in test [1] (setting [6]), 102%; in test [1] (setting [7]), 101%; in test [3], 98.3% (inactive). Besides, the GFP response relative to DMSO in test [2] was 85% (inactive); in test [2] (setting [8]), 86.4%; in test [2] (setting [9]) it was 85.5%. Besides, the GFP response, % of DMSO in test [4] was 98.7% (inactive); in test [5], 99.7% (inactive); in test [5] (setting [6]) it was 105%; in test [5] (setting [7]), 98.5%.
Consider `Cc1cc(N2CCOCC2)n2nc(C)c(-c3ccccc3)c2n1`, for which the GFP response vs DMSO in test [1] is 103% (inactive); in test [1] (setting [6]), 100%; in test [1] (setting [7]), 102%; in test [3], 101% (inactive). Moreover, the GFP response relative to DMSO in test [2] is 98.2% (inactive); in test [2] (setting [8]), 95.9%; in test [2] (setting [9]) it was 97.3%. In addition, the GFP response, % of DMSO was 101% (inactive) in test [4], 98.8% (inactive) in test [5], 97.4% in test [5] (setting [6]) and 98.1% in test [5] (setting [7]).
Take `O=C(O)c1ccc(Sc2ccccn2)c([N+](=O)[O-])c1`: the GFP response vs DMSO is 98% (inactive) in test [1], 99.1% in test [1] (setting [6]), 98.2% in test [1] (setting [7]) and 102% (inactive) in test [3]. Besides, the GFP response relative to DMSO in test [2] is 96.7% (inactive); in test [2] (setting [8]), 97.6%; in test [2] (setting [9]), 95.1%. In addition, the GFP response, % of DMSO in test [4] was 97% (inactive); in test [5] it was 99.7% (inactive); in test [5] (setting [6]) it was 101%; in test [5] (setting [7]) it was 98.5%.
`O=C(CSc1nc2ccsc2c(=O)n1CC1CCC(C(=O)O)CC1)c1ccc(F)cc1` (stereo not drawn): the GFP response vs DMSO is 102% (inactive) in test [1], 100% in test [1] (setting [6]), 103% in test [1] (setting [7]) and 100% (inactive) in test [3]. Also, the GFP response relative to DMSO in test [2] is 89% (inactive); in test [2] (setting [8]), 89.5%; in test [2] (setting [9]), 91.1%. The GFP response, % of DMSO is 94.6% (inactive) in test [4], 92.6% (inactive) in test [5], 94.8% in test [5] (setting [6]) and 92.3% in test [5] (setting [7]).
For `Cc1ccc(/C=C2\SC(=S)N(CC3CCCO3)C2=O)o1` (stereo not drawn), the GFP response vs DMSO was 93.8% (inactive) in test [1], 94.2% in test [1] (setting [6]), 93.5% in test [1] (setting [7]) and 143% (inactive) in test [3]. The GFP response relative to DMSO is 189% (active) in test [2], 167% in test [2] (setting [8]) and 194% in test [2] (setting [9]). In addition, the GFP response, % of DMSO in test [4] is 100% (inactive); in test [5], 98.6% (inactive); in test [5] (setting [6]), 97.6%; in test [5] (setting [7]), 98.2%.
Take `CCNC(=O)/C(C#N)=C/c1c(N(Cc2ccccc2)Cc2ccccc2)nc2ccccn2c1=O`: the GFP response vs DMSO in test [1] was 101% (inactive); in test [1] (setting [6]) it was 101%; in test [1] (setting [7]), 102%; in test [3] it was 110% (inactive). Besides, the GFP response relative to DMSO was 102% (inactive) in test [2], 101% in test [2] (setting [8]) and 103% in test [2] (setting [9]). Besides, the GFP response, % of DMSO is 99.3% (inactive) in test [4], 105% (inactive) in test [5], 108% in test [5] (setting [6]) and 104% in test [5] (setting [7]).
With `C=CCOc1ccccc1C(=O)/C=C1/C(=O)Nc2ccccc21`, the GFP response vs DMSO in test [1] was 101% (inactive); in test [1] (setting [6]), 102%; in test [1] (setting [7]) it was 95%; in test [3], 94.7% (inactive). Besides, the figures for the GFP response relative to DMSO in test [2], in test [2] (setting [8]) and in test [2] (setting [9]) were 142% (inactive), 130% and 148%, respectively. In addition, the GFP response, % of DMSO was 100% (inactive) in test [4], 91.5% (inactive) in test [5], 95.6% in test [5] (setting [6]) and 88.2% in test [5] (setting [7]).
